CaV13 FRET inh = Primary screen for inhibitors of IQ motif and Ca2+-dependent inactivation inhibitor domain binding in CACNA1D, Förster resonance energy transfer in living cells, …; HEK cells, CFP/YFP FRET ICDI-IQ, plate reader, 10 min; percent FRET-ratio fall versus neutral wells; inhibition, % at 12.3 µM; actives 0.098% (n = 340,000);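 active = mean replicate inhibition of at least 30% and at least 1% of replicates passing that level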;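 also: 0% = median of the neutral control wells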
ARNT-TACC3 inh = disruptors of ARNT/TACC3 protein interaction, primary screen, biochemical, AlphaScreen, single concentration; Transforming acidic coiled-coil-containing protein 3 (Homo sapiens), Q9Y6A5; AlphaScreen His-ARNT PAS-B/GST-TACC3 binding, luminescence; TACC3 fragment carries E629A point mutation; inhibition, % at 9.99 µM; actives 0.66% (n = 390,000); AID 623870, 2012;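 active = mean inhibition of replicates at least 50% and at least half of replicates each reaching 50%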;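 also: 0% = complete ARNT plus TACC3 wells and 100% = ARNT alone without TACC3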
CAL PDZ FP-1 = CAL PDZ peptide-binding inhibitors, primary screen, biochemical, fluorescence polarization, Cer-tagged CAL PDZ, HTS. Golgi-associated PDZ and coiled-coil motif-containing protein (Homo sapiens), Q9HD26. purified CAL PDZ, TMR-peptide fluorescence polarization, 1 h. inhibition, % at 20 µM. actives 0.02% (n = 330,000). AID 504414, 2011;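 active = highest replicate inhibition of at least 40%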;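 also: plate controls were DMSO neutral control wells for no effect and unlabeled competitor peptide control wells for full effect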
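System: tagged CAL PDZ domain. Schedule: 1 h room-temperature incubation prior to read. Signal: fluorescence polarization (mP). Measure: percent inhibition from loss of millipolarization.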
CAL PDZ FP-2 = untagged CAL PDZ binding inhibitors, primary screen, biochemical, fluorescence polarization, HTS; Golgi-associated PDZ and coiled-coil motif-containing protein (Homo sapiens), Q9HD26; purified CAL PDZ, TMR-peptide fluorescence polarization, 1 h; inhibition, % at 24.9 µM; actives 0.92% (n = 300,000); AID 602252, 2012;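 active = mean inhibition of at least 30% with at least half of replicates also reaching 30%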;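 also: 0% = DMSO neutral control and 100% = excess unlabeled competitor peptide PRC23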
* hit, by the source's call; . = not tested or not shown; + = active, no number. Most compounds without a hit are left out; they make up all but 1.2% or so of the library.

SMILES	CaV13 FRET inh	ARNT-TACC3 inh	CAL PDZ FP-1	CAL PDZ FP-2
Cc1ccc(N2C(=O)[C@@H]3[C@H](C2=O)C2c4ccccc4C=CN2[C@@H]3C(=O)c2ccco2)c(C)c1 (stereo partly drawn)	-6	45*	0	-7
CCCNC(=O)C[C@H]1CC[C@H]2[C@@H](COc3ccc(NC(=O)c4cc(F)cc(F)c4)cc3C(=O)N2C)O1	.	-11	.	.
O=C(C[C@H]1CC[C@H]2[C@@H](COC[C@H](O)CN2C(=O)Nc2ccc(Cl)c(Cl)c2)O1)NCc1ccncc1	.	5	.	.
CO[C@@H]1CN(C)C(=O)c2cc(NC(C)=O)ccc2OC[C@@H](C)N(Cc2ccncc2)C[C@@H]1C	.	-1	.	.
Cc1c(Cl)cccc1NC(=S)N(CCN(C)C)C(C)c1ccccn1 (stereo not drawn)	-14	54*	0	81*
CC(=O)c1nccs1	.	.	0	32*
O=C(NC1Cc2ccccc2C1)[C@@H]1[C@@H](CO)[C@@H]2Cn3c(ccc(C4=CCCCC4)c3=O)[C@H]1N2CC1CC1	.	12	.	.
COc1cc2c(cc1OC)CN(c1nc(-c3cccnc3)nc3ccccc13)CC2	-7	3	-5	71*
C[C@H](CO)N1C[C@H](C)[C@H](CN(C)C(=O)c2ccc(F)cc2)Oc2ncc(C3=CCCC3)cc2C1=O	.	-2	.	.
O=C(CC1CC1)N1CC[C@@H]2[C@H]1c1cc(-c3ccccc3)ccc1N[C@@H]2CO	.	-2	.	.
CCCC(=O)Nc1ccc(N2CCCCC2)cc1	.	-1	1	-3
CCN1/C(=C/C(C)=O)Sc2ccc(OC)cc21	-7	5	-1	48*
CN(C)CCCNC(=O)[C@@H]1[C@@H](CO)[C@@H]2Cn3c(ccc(-c4cccc(F)c4)c3=O)[C@@H]2N1C	.	0	.	.
O=C(COC(=O)c1cc(S(=O)(=O)N2CCOCC2)ccc1Cl)Nc1ccc2c(c1)OCO2	-5	-1	-2	79*
O=C(CC1CC1)Nc1ccc2c(c1)[C@@H]1C[C@H](CC(=O)N3CCCCC3)O[C@@H](CO)[C@@H]1O2	.	8	.	.
CC(=O)N1CCN(C(=O)COc2ccc(N(C)S(=O)(=O)c3cccs3)cc2)CC1	0	-25	-2	.
O=C(Nc1nc(NC(=O)c2ccco2)n(-c2ccccc2)n1)c1ccccc1	.	56*	-1	-2
O=C(O)c1ccnc(C(=O)O)c1	-7	57*	-4	0
COc1cnc(-c2ccccn2)nc1Oc1cccc(C(F)(F)F)c1	-5	.	-2	4
Nn1c(Cc2ccccc2)nnc1Cc1ccccc1	-9	1	1	54*
COc1ccc(-c2cn3cc([N+](=O)[O-])ccc3n2)cc1OC	-5	9	0	60*
Cc1nn(C(C)(C)C)c(OC(=O)c2ccco2)c1Sc1ccccc1	-6	-2	.	141*
COC(=O)CNc1cccc(C(F)(F)F)c1	-7	3	17	75*
COc1cccc(/C=N/NC(=O)c2c(C)nc3ccc(Cl)cn23)c1O	-6	12	0	62*
CC1=NN(C(N)=S)C(=O)C1N=Nc1c(C)n(C)n(-c2ccccc2)c1=O (stereo not drawn)	-2	47*	0	-8
SMILES	CaV13 FRET inh	ARNT-TACC3 inh	CAL PDZ FP-1	CAL PDZ FP-2
Cc1sc2nc(COC(=O)c3cccc(OC(F)F)c3)[nH]c(=O)c2c1C	-1	-7	0	56*
CCN(CC)S(=O)(=O)c1ccc(N/N=C/c2cc(OC)c(OC)cc2OC)nc1	-8	-8	-3	1
COc1ccccc1CNC(=O)C[C@H]1C=C[C@H](NC(=O)CN(C)C)[C@@H](CO)O1	.	2	.	.
C=CCNC(=S)N1N=C(c2ccco2)CC1c1ccco1 (stereo not drawn)	-2	+	0	-4
Cc1ccc2c(CC(=O)N3CCN(S(=O)(=O)c4ccccc4)CC3)coc2c1	-13	-1	-2	-3
OCCCNC(=S)Nc1ccc2nc(-c3ccccn3)c(-c3ccccn3)nc2c1	-7	60*	-2	0
CC(=O)c1cc2c(ccc3ccccc32)oc1=O	+	16	-1	5
CCCN(CCC)CC(C)(C)NS(=O)(=O)c1ccc(Cl)cc1	0	-8	-1	70*
COc1ccc(S(=O)(=O)N(C)C[C@H]2OCCCC[C@@H](C)Oc3ccc(NC(=O)Nc4c(C)noc4C)cc3C(=O)N([C@@H](C)CO)C[C@@H]2C)cc1	.	2	.	.
C/C(=C\C(=O)O)C(=O)Nc1nccs1	.	2	-1	-4
Cc1ccc(S(=O)(=O)Nc2ccc3c(c2)CC(=O)N([C@H](C)CO)C[C@@H](C)[C@H](CN(C)C(=O)Nc2cccc4ccccc24)O3)cc1	.	-11	.	.
C[C@@H]1CCCCO[C@@H](CN(C)S(=O)(=O)c2ccc(F)cc2)[C@@H](C)CN([C@H](C)CO)C(=O)c2cc(NS(=O)(=O)c3ccccc3)ccc2O1	.	-2	.	.
O=c1nccc(Nc2ccccc2)[nH]1	-19	4	0	63*
C[C@@H]1CN([C@@H](C)CO)C(=O)Cc2cc(NS(C)(=O)=O)ccc2O[C@H]1CN(C)C(=O)Nc1ccc(F)cc1	.	0	.	.
Cc1ccc(C(=O)N/C(=C\c2ccco2)C(=O)NCCCn2ccnc2)cc1C	-7	77*	0	-4
CC=Cc1ccc2n(c1=O)C[C@@H]1[C@@H](CO)[C@H](C(=O)N[C@H](C)c3ccccc3)[C@H]2N1CC (mixture of isomers)	.	-2	.	.
O=C(O)C[C@H]1C[C@H]2c3cc(NC(=O)NC4CCCCC4)ccc3O[C@H]2[C@@H](CO)O1	.	-2	.	.
Cc1cc(C(=O)Nc2cccc3c2O[C@@H](CN(C)Cc2ccncc2)[C@H](C)CN([C@H](C)CO)C3=O)n(C)n1	.	-4	.	.
C/C(=N\NC(=O)c1nnn(-c2nonc2N)c1CN(C)c1ccccc1)c1ccccn1	.	48*	-3	-3
O=C(NCc1cc(C(F)(F)F)ccc1Cl)c1cccc2c1C(=O)c1ccc(Cl)cc1S2(=O)=O	36*	.	.	.
Cc1c(C(=O)C(=O)NCc2ccco2)c2ccccc2n1C	-2	6	2	56*
Cc1ccccc1S(=O)(=O)N1C[C@@H](O)COC[C@H]2O[C@H](CC(=O)N3CCC(Cc4ccccc4)CC3)CC[C@@H]21	.	6	.	.
CCN(CC)CC(=O)NCC1(c2ccccc2)CCOCC1	-4	-6	-2	70*
O=C(N/N=C/c1ccccc1O)C(=O)Nc1ccccn1	-4	48*	0	-5
O=C1C=C(NCCc2cc(Br)c(O)c(Br)c2)C(=O)c2ncccc21	-7	64*	2	-9
O=C(NCC1CC1)[C@H]1[C@H](CO)[C@H]2Cn3c(ccc(-c4cccnc4)c3=O)[C@@H]1N2C(=O)C1CCC1	.	-5	.	.
COc1ccc(C(=O)O/N=C(\N)c2ccccc2)cc1OC	-20	3	.	43*
COC(=O)c1c(C)nc2c(c(SC)nn2-c2ccccc2)c1N	-5	-23	0	-22
